Test results as given in ChEMBL document CHEMBL1145956, “Indanylidenes. 2. Design and synthesis of (E)-2-(4-chloro-6-fluoro-1-indanylidene)-N-methylacetamide, a potent antiinflammatory and analgesic agent without centrally acting muscle relaxant activity” (2003).

Tests used:
Mus musculus [1] = experiment: Percent inhibition of muscle relaxant profile evaluated by straub tail assay when administered intraperitoneally at 100 mg/kg in mouse; format: functional; conditions: route intraperitoneal; for % effect at 100 mg/kg: Mus musculus
How it was run: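 Morphine-induced Straub tail model of muscle relaxant activity, mouse. Compound given intraperitoneally at 100 mg/kg and read out as % inhibition.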

Rattus norvegicus [2] = experiment: Antiinflammatory activity against 3h carrageenan pleurisy (cells) in rat at 20 mg/kg peroral administration; format: functional; conditions: route oral
How it was run: (§1)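 Rat 3 h carrageenan pleurisy model, read out as pleural cell count and as edema. Compounds given orally, either as % inhibition at 20 mg/kg or as ED50 in mg/kg. Each compound tested two or three times.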

Rattus norvegicus [3] = experiment: Antiinflammatory activity against 3h carrageenan pleurisy (edma) in rat at 20 mg/kg peroral administration; format: functional; conditions: route oral; how it was run: as §1
Rattus norvegicus [4] = experiment: Inhibition of trypsin hyperalgesia when administered perorally in rat; format: functional
How it was run: (§2)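 Rat trypsin hyperalgesia model for mild analgesia. Compounds given orally, either as % inhibition at 20 mg/kg or as ED50 in mg/kg. Each compound tested two or three times.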

Rattus norvegicus [5] = experiment: Percent inhibition of analgesia activity when administered perorally at 20 mg/kg in rat; format: functional; how it was run: as §2
Rattus norvegicus [6] = experiment: Antiinflammatory activity against 3h carrageenan pleurisy (cells) in rat peroral administration; format: functional; conditions: po; how it was run: as §1
Rattus norvegicus [7] = experiment: Antiinflammatory activity against 3h carrageenan pleurisy (edma) in rat mg/kg peroral administration; format: functional; conditions: po; how it was run: as §1
Mus musculus [8] = experiment: Effective dose required for muscle relaxant profile evaluated by straub tail assay when administered perorally in mouse; format: functional; conditions: po
How it was run: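 Morphine-induced Straub tail model of muscle relaxant activity, mouse, with oral dosing. Oral testing followed only where ip inhibition at 100 mg/kg exceeded 50%. At least three doses, N=6 animals per dose group. ED50 in mg/kg.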

Mus musculus [9] = experiment: Effective dose required for muscle relaxant profile in mouse by rotarod assay, when compound administered perorally; format: functional; conditions: po
How it was run: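 Rotorod model of sedation, mouse, with oral dosing. Used for compounds that passed the Straub tail ip screen. At least three doses, N=6 animals per dose group. ED50 in mg/kg.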

[10] = Ratio of rotarod to that of staub tail; format: functional
How it was run: (§3)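 Oral rotorod ED50 divided by oral Straub tail ED50, both in mouse, as an index of sedative potential. Each ED50 from at least three doses, N=6 animals per dose.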

Rattus norvegicus [11] = experiment: Antiinflammatory activity against 3h carrageenan pleurisy (edma) in rat peroral administration; format: functional; conditions: po; how it was run: as §1
Rattus norvegicus [12] = species on record: Rattus norvegicus; experiment: Antiinflammatory activity against trypsin hyperalgesia in rat at peroral dose of compound; conditions: po
[13] = Ratio of rotarod to that of straub tail; format: functional
How it was run: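 Ratio of oral rotorod ED50 (sedation) to oral ED50 in the morphine-induced Straub tail test. Only compounds giving >50% inhibition in the Straub tail test at 100 mg/kg ip went on to oral testing in both assays. Each assay generally used at least three doses with N=6 animals per dose group; variability approximately 15%.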

[14] = Ratio of rotarod to that of staub tail; ND is activity not determined.; format: functional; how it was run: as §3
[15] = Rattus norvegicus, po, read-out: ED50

Cc1cc(F)cc2c1CC/C2=C\C(N)=O
% effect (Mus musculus [1]): 0% | inhibition in vivo at 20 mg/kg (Rattus norvegicus [2]): 11% | inhibition in vivo at 20 mg/kg (Rattus norvegicus [3]): 24% | ED50 (Rattus norvegicus [4]; [15]): 10 mg/kg | inhibition in vivo at 20 mg/kg (Rattus norvegicus [5]; Rattus norvegicus, po): 92%

Cc1cc(Cl)c2c(c1)/C(=C/C(N)=O)CC2
ED50 (Rattus norvegicus [6]): > 25 mg/kg | ED50 (Rattus norvegicus [7]): > 25 mg/kg

NC(=O)/C=C1\CCc2cc(Cl)c(F)cc21
ED50 (Mus musculus [8]): 50 mg/kg | ED50 (Mus musculus [9]): 56 mg/kg | % effect at 100 mg/kg (Mus musculus [1]; ip): 100% | Ratio [10]: 1.1 | inhibition in vivo at 20 mg/kg (Rattus norvegicus [5]; Rattus norvegicus, po): 19%

NC(=O)/C=C1\CCc2c(Cl)cc(Cl)cc21
% effect (Mus musculus [1]): 0% | ED50 (Rattus norvegicus [6]): 25 mg/kg | ED50 (Rattus norvegicus [11]): 20 mg/kg | ED50 (Rattus norvegicus [4]; [15]): 4.1 mg/kg

COc1ccc2cc([C@H](C)C(=O)O)ccc2c1 [NAPROXEN]
ED50 (Rattus norvegicus [12]): 14 mg/kg

CC(C)Cc1ccc(C(C)C(=O)O)cc1 (centres undefined) [IBUPROFEN]
ED50 (Rattus norvegicus [2]): 34 mg/kg | ED50 (Rattus norvegicus [3]): 8 mg/kg

NC(=O)/C=C1\CCc2c(F)cc(Cl)cc21
% effect at 100 mg/kg (Mus musculus [1]; ip): 33% | inhibition in vivo at 20 mg/kg (Rattus norvegicus [2]): 34% | inhibition in vivo at 20 mg/kg (Rattus norvegicus [3]): 36% | ED50 (Rattus norvegicus [4]; [15]): > 10 mg/kg

NC(=O)/C=C1\CCc2c(Cl)cc(F)cc21 (stereo in doubt; 3)
% effect (Mus musculus [1]): 0% | ED50 (Rattus norvegicus [6]): 11 mg/kg | ED50 (Rattus norvegicus [11]): 11 mg/kg | ED50 (Rattus norvegicus [4]): 4 mg/kg | Inhibition (Rattus norvegicus [5]; route oral, 20 mg/kg): 79%

CNC(=O)/C=C1\CCc2c(Cl)cc(Cl)cc21
ED50 (Mus musculus [8]): > 100 mg/kg | % effect at 100 mg/kg (Mus musculus [1]; ip): 83% | inhibition in vivo at 20 mg/kg (Rattus norvegicus [2]): 9% | inhibition in vivo at 20 mg/kg (Rattus norvegicus [5]; Rattus norvegicus, po): 12%

NC(=O)/C=C1\CCc2c(Br)cc(F)cc21
ED50 (Rattus norvegicus [6]): > 20 mg/kg | ED50 (Rattus norvegicus [11]): > 20 mg/kg

NC(=O)/C=C1\CCc2c(F)cc(F)cc21
ED50 (Mus musculus [8]): 68.7 mg/kg | inhibition in vivo at 100 mg/kg (Mus musculus [1]; ip): 100% | ED50 (Rattus norvegicus [3]): 15 mg/kg | Ratio [13]: 2 | ED50 (Rattus norvegicus [6]): 19 mg/kg | ED50 (Rattus norvegicus [4]; [15]): 4 mg/kg | inhibition in vivo at 20 mg/kg (Rattus norvegicus [5]; route oral): 100%

O=C(/C=C1\CCc2c(F)cc(Cl)cc21)NC1CC1
inhibition in vivo at 20 mg/kg (Rattus norvegicus [5]; Rattus norvegicus, po): 31%

CNC(=O)/C=C1\CCc2c(C)cc(F)cc21
% effect at 100 mg/kg (Mus musculus [1]; ip): 67% | inhibition in vivo at 20 mg/kg (Rattus norvegicus [2]): 15% | inhibition in vivo at 20 mg/kg (Rattus norvegicus [3]): 40% | inhibition in vivo at 20 mg/kg (Rattus norvegicus [5]; Rattus norvegicus, po): 77%

O=C(/C=C1\CCc2c(Cl)cc(F)cc21)NC1CC1
ED50 (Mus musculus [8]): 44 mg/kg | ED50 (Mus musculus [9]): 44 mg/kg | % effect at 100 mg/kg (Mus musculus [1]; ip): 100% | ED50 (Rattus norvegicus [4]; [15]): 0.9 mg/kg | Ratio [10]: 1 | inhibition in vivo at 20 mg/kg (Rattus norvegicus [5]; Rattus norvegicus, po): 75%

NC(=O)/C=C1\CCc2c(Cl)cc(F)cc21 (stereo in doubt) [listing 1 of 2 here]
ED50 (Mus musculus [8]): 73 mg/kg | ED50 (Mus musculus [9]): 96 mg/kg | ED50 (Rattus norvegicus [4]; [15]): 7 mg/kg | inhibition in vivo at 20 mg/kg (Rattus norvegicus [5]; Rattus norvegicus, po): 70%

CNC(=O)/C=C1\CCc2cc(Cl)c(F)cc21
% effect at 100 mg/kg (Mus musculus [1]; ip): 17% | inhibition in vivo at 20 mg/kg (Rattus norvegicus [5]; Rattus norvegicus, po): 22%

O=C(/C=C1\CCc2cc(Cl)c(F)cc21)NC1CC1
inhibition in vivo at 20 mg/kg (Rattus norvegicus [5]; Rattus norvegicus, po): 27%

NC(=O)/C=C1\CCc2cc(Cl)cc(Cl)c21
ED50 (Mus musculus [8]): < 100 mg/kg | ED50 (Mus musculus [9]): 55 mg/kg | % effect at 100 mg/kg (Mus musculus [1]; ip): 100% | ED50 (Rattus norvegicus [2]): 5 mg/kg | ED50 (Rattus norvegicus [3]): 34 mg/kg | ED50 (Rattus norvegicus [4]; [15]): > 10 mg/kg | inhibition in vivo at 20 mg/kg (Rattus norvegicus [5]; Rattus norvegicus, po): 79%

CNC(=O)/C=C1\CCc2cc(Cl)cc(Cl)c21
% effect at 100 mg/kg (Mus musculus [1]; ip): 50% | inhibition in vivo at 20 mg/kg (Rattus norvegicus [2]): 0% | inhibition in vivo at 20 mg/kg (Rattus norvegicus [3]): 34% | inhibition in vivo at 20 mg/kg (Rattus norvegicus [5]; Rattus norvegicus, po): 22%

Cc1cc(F)cc2c1CC/C2=C\C(=O)NC1CC1
inhibition in vivo at 20 mg/kg (Rattus norvegicus [2]): 5% | inhibition in vivo at 20 mg/kg (Rattus norvegicus [3]): 7% | inhibition in vivo at 20 mg/kg (Rattus norvegicus [5]; route oral): 97%

NC(=O)/C=C1\CCc2c(Cl)cc(F)cc21 (stereo in doubt) [listing 2 of 2 here]
Ratio [14]: 1.3

CNC(=O)/C=C1\CCc2c(Cl)cc(F)cc21
% effect at 100 mg/kg (Mus musculus [1]; ip): 50% | ED50 (Rattus norvegicus [6]): 8 mg/kg | ED50 (Rattus norvegicus [11]): 5 mg/kg | ED50 (Rattus norvegicus [4]; [15]): 1.4 mg/kg | inhibition in vivo at 20 mg/kg (Rattus norvegicus [5]; route oral): 100%
